Fold change (FC) and Activity data for six compounds are collected here from ChEMBL document CHEMBL4024754, “Development of Potent, Protease-Resistant Agonists of the Parathyroid Hormone Receptor with Broad β Residue Distribution” (J Med Chem, 2017).

Active and inactive are the calls of the source. No cut-off for these calls is given here.

The target of assay [1] is T1, Parathyroid hormone/parathyroid hormone-related peptide receptor (Homo sapiens) (UniProt Q03431).
T1 sequence (whole entry): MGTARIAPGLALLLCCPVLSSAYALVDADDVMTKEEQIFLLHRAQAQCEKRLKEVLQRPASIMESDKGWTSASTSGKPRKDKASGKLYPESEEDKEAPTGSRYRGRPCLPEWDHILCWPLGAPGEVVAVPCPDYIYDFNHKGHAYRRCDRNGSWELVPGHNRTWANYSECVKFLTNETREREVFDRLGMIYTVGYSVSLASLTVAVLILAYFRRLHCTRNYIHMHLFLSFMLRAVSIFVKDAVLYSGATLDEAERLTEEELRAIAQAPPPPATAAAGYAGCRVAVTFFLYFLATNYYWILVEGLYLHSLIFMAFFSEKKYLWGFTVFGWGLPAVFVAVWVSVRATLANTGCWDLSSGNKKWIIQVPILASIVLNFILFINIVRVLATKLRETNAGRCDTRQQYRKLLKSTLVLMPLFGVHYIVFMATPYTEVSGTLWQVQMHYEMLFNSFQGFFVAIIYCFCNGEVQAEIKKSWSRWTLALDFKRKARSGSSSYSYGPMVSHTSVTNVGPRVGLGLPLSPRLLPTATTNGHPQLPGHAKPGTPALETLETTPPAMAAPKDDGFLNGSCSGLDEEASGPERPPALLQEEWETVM
The assay can be described thus: Agonist activity at human PTH1 receptor expressed in human GP2.3 cells assessed as induction of cAMP after 12 to 20 mins by luciferase reporter gene assay relative to PTH(1 to 34 residues)-NH2. Format: functional, cell-based.

The target in assay [2] is T1, Parathyroid hormone/parathyroid hormone-related peptide receptor (Homo sapiens). The assay can be described thus: Agonist activity at extracellular domain truncate human PTH1 receptor expressed in GD5 cells assessed as induction of cAMP after 12 to 20 mins by luciferase reporter gene assay. Format: functional, cell-based. The gist of the method:
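HEK293-derived lines stably expressing Glosensor cAMP reporter plus full-length human PTHR1 (GP2.3) or ECD-truncated PTHR1 (GD5). Confluent monolayers preincubated at room temperature in CO2-independent medium with 0.5 mM D-luciferin until baseline stable (30 min), then varied agonist concentrations added. Maximal luminescence (12−20 min) used for sigmoidal variable-slope fits.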

With `CC[C@H](C)[C@H](NC(=O)[C@H](CCC(=O)O)NC(=O)[C@H](CO)NC(=O)C[C@@H](NC(=O)[C@@H](N)CO)C(C)C)C(=O)N[C@@H](CCC(N)=O)C(=O)N[C@@H](CC(C)C)C(=O)N[C@@H](CCSC)C(=O)N[C@@H](Cc1cnc[nH]1)C(=O)N[C@@H](CC(N)=O)C(=O)N[C@@H](CC(C)C)C(=O)NCC(=O)N[C@@H](CCCCN)C(=O)N[C@@H](Cc1cnc[nH]1)C(=O)N[C@@H](CC(C)C)C(=O)N[C@@H](CC(N)=O)C(=O)N[C@@H](CO)C(=O)N[C@@H](CCSC)C(=O)N[C@@H](CCC(=O)O)C(=O)N[C@@H](CCCNC(=N)N)C(=O)N[C@H](C(=O)N[C@@H](CCC(=O)O)C(=O)N[C@@H](Cc1c[nH]c2ccccc12)C(=O)N[C@@H](CC(C)C)C(=O)N[C@@H](CCCNC(=N)N)C(=O)N[C@@H](CCCCN)C(=O)N[C@@H](CCCCN)C(=O)N[C@@H](CC(C)C)C(=O)N[C@@H](CCC(N)=O)C(=O)N[C@@H](CC(=O)O)C(=O)N[C@H](C(=O)N[C@@H](Cc1cnc[nH]1)C(=O)N[C@@H](CC(N)=O)C(=O)N[C@@H](Cc1ccccc1)C(N)=O)C(C)C)C(C)C`, in assay [1], the fold change (FC) was determined as 3.2. In addition, in assay [2], the outcome was Active.
Take `CC[C@H](C)[C@H](NC(=O)[C@H](CCC(=O)O)NC(=O)[C@H](CO)NC(=O)[C@@H](NC(=O)[C@@H](N)CO)C(C)C)C(=O)N[C@@H](CCC(N)=O)C(=O)N[C@@H](CC(C)C)C(=O)N[C@@H](CCSC)CC(=O)N[C@@H](Cc1cnc[nH]1)C(=O)N[C@@H](CC(N)=O)C(=O)N[C@@H](CC(C)C)C(=O)NCC(=O)N[C@@H](CCCCN)C(=O)N[C@@H](Cc1cnc[nH]1)C(=O)N[C@@H](CC(C)C)C(=O)N[C@@H](CC(N)=O)C(=O)N[C@@H](CO)C(=O)N[C@@H](CCSC)C(=O)N[C@@H](CCC(=O)O)C(=O)N[C@@H](CCCNC(=N)N)C(=O)N[C@H](C(=O)N[C@@H](CCC(=O)O)C(=O)N[C@@H](Cc1c[nH]c2ccccc12)C(=O)N[C@@H](CC(C)C)C(=O)N[C@@H](CCCNC(=N)N)C(=O)N[C@@H](CCCCN)C(=O)N[C@@H](CCCCN)C(=O)N[C@@H](CC(C)C)C(=O)N[C@@H](CCC(N)=O)C(=O)N[C@@H](CC(=O)O)C(=O)N[C@H](C(=O)N[C@@H](Cc1cnc[nH]1)C(=O)N[C@@H](CC(N)=O)C(=O)N[C@@H](Cc1ccccc1)C(N)=O)C(C)C)C(C)C`: the fold change (FC) in assay [1] was determined as 205. Also, in assay [2], the result was Active.
On the same counts, the results for `CC[C@H](C)[C@@H](CC(=O)N[C@@H](CCC(N)=O)C(=O)N[C@@H](CC(C)C)C(=O)N[C@@H](CCSC)C(=O)N[C@@H](Cc1cnc[nH]1)C(=O)N[C@@H](CC(N)=O)C(=O)N[C@@H](CC(C)C)C(=O)NCC(=O)N[C@@H](CCCCN)C(=O)N[C@@H](Cc1cnc[nH]1)C(=O)N[C@@H](CC(C)C)C(=O)N[C@@H](CC(N)=O)C(=O)N[C@@H](CO)C(=O)N[C@@H](CCSC)C(=O)N[C@@H](CCC(=O)O)C(=O)N[C@@H](CCCNC(=N)N)C(=O)N[C@H](C(=O)N[C@@H](CCC(=O)O)C(=O)N[C@@H](Cc1c[nH]c2ccccc12)C(=O)N[C@@H](CC(C)C)C(=O)N[C@@H](CCCNC(=N)N)C(=O)N[C@@H](CCCCN)C(=O)N[C@@H](CCCCN)C(=O)N[C@@H](CC(C)C)C(=O)N[C@@H](CCC(N)=O)C(=O)N[C@@H](CC(=O)O)C(=O)N[C@H](C(=O)N[C@@H](Cc1cnc[nH]1)C(=O)N[C@@H](CC(N)=O)C(=O)N[C@@H](Cc1ccccc1)C(N)=O)C(C)C)C(C)C)NC(=O)[C@H](CCC(=O)O)NC(=O)[C@H](CO)NC(=O)[C@@H](NC(=O)[C@@H](N)CO)C(C)C` are 28 and “Active”.
On the same counts, the results for `CC[C@H](C)[C@H](NC(=O)[C@H](CCC(=O)O)NC(=O)[C@H](CO)NC(=O)[C@@H](NC(=O)[C@@H](N)CO)C(C)C)C(=O)N[C@@H](CCC(N)=O)C(=O)N[C@H](CC(=O)N[C@@H](CCSC)C(=O)N[C@@H](Cc1cnc[nH]1)C(=O)N[C@@H](CC(N)=O)C(=O)N[C@@H](CC(C)C)C(=O)NCC(=O)N[C@@H](CCCCN)C(=O)N[C@@H](Cc1cnc[nH]1)C(=O)N[C@@H](CC(C)C)C(=O)N[C@@H](CC(N)=O)C(=O)N[C@@H](CO)C(=O)N[C@@H](CCSC)C(=O)N[C@@H](CCC(=O)O)C(=O)N[C@@H](CCCNC(=N)N)C(=O)N[C@H](C(=O)N[C@@H](CCC(=O)O)C(=O)N[C@@H](Cc1c[nH]c2ccccc12)C(=O)N[C@@H](CC(C)C)C(=O)N[C@@H](CCCNC(=N)N)C(=O)N[C@@H](CCCCN)C(=O)N[C@@H](CCCCN)C(=O)N[C@@H](CC(C)C)C(=O)N[C@@H](CCC(N)=O)C(=O)N[C@@H](CC(=O)O)C(=O)N[C@H](C(=O)N[C@@H](Cc1cnc[nH]1)C(=O)N[C@@H](CC(N)=O)C(=O)N[C@@H](Cc1ccccc1)C(N)=O)C(C)C)C(C)C)CC(C)C` are 12 and “Active”.
On to `CC[C@H](C)[C@H](NC(=O)[C@H](CCC(=O)O)NC(=O)[C@H](CO)NC(=O)[C@@H](NC(=O)C[C@@H](N)CO)C(C)C)C(=O)N[C@@H](CCC(N)=O)C(=O)N[C@@H](CC(C)C)C(=O)N[C@@H](CCSC)C(=O)N[C@@H](Cc1cnc[nH]1)C(=O)N[C@@H](CC(N)=O)C(=O)N[C@@H](CC(C)C)C(=O)NCC(=O)N[C@@H](CCCCN)C(=O)N[C@@H](Cc1cnc[nH]1)C(=O)N[C@@H](CC(C)C)C(=O)N[C@@H](CC(N)=O)C(=O)N[C@@H](CO)C(=O)N[C@@H](CCSC)C(=O)N[C@@H](CCC(=O)O)C(=O)N[C@@H](CCCNC(=N)N)C(=O)N[C@H](C(=O)N[C@@H](CCC(=O)O)C(=O)N[C@@H](Cc1c[nH]c2ccccc12)C(=O)N[C@@H](CC(C)C)C(=O)N[C@@H](CCCNC(=N)N)C(=O)N[C@@H](CCCCN)C(=O)N[C@@H](CCCCN)C(=O)N[C@@H](CC(C)C)C(=O)N[C@@H](CCC(N)=O)C(=O)N[C@@H](CC(=O)O)C(=O)N[C@H](C(=O)N[C@@H](Cc1cnc[nH]1)C(=O)N[C@@H](CC(N)=O)C(=O)N[C@@H](Cc1ccccc1)C(N)=O)C(C)C)C(C)C`, for which, in assay [1], the fold change (FC) was 0.7. The result in assay [2] was Active.
On the same counts, the results for `CC[C@H](C)[C@H](NC(=O)C[C@@H](CCC(=O)O)NC(=O)[C@H](CO)NC(=O)[C@@H](NC(=O)[C@@H](N)CO)C(C)C)C(=O)N[C@@H](CCC(N)=O)C(=O)N[C@@H](CC(C)C)C(=O)N[C@@H](CCSC)C(=O)N[C@@H](Cc1cnc[nH]1)C(=O)N[C@@H](CC(N)=O)C(=O)N[C@@H](CC(C)C)C(=O)NCC(=O)N[C@@H](CCCCN)C(=O)N[C@@H](Cc1cnc[nH]1)C(=O)N[C@@H](CC(C)C)C(=O)N[C@@H](CC(N)=O)C(=O)N[C@@H](CO)C(=O)N[C@@H](CCSC)C(=O)N[C@@H](CCC(=O)O)C(=O)N[C@@H](CCCNC(=N)N)C(=O)N[C@H](C(=O)N[C@@H](CCC(=O)O)C(=O)N[C@@H](Cc1c[nH]c2ccccc12)C(=O)N[C@@H](CC(C)C)C(=O)N[C@@H](CCCNC(=N)N)C(=O)N[C@@H](CCCCN)C(=O)N[C@@H](CCCCN)C(=O)N[C@@H](CC(C)C)C(=O)N[C@@H](CCC(N)=O)C(=O)N[C@@H](CC(=O)O)C(=O)N[C@H](C(=O)N[C@@H](Cc1cnc[nH]1)C(=O)N[C@@H](CC(N)=O)C(=O)N[C@@H](Cc1ccccc1)C(N)=O)C(C)C)C(C)C` are 108 and “Active”.
